Common to all, as to assay type: functional
A short description of test [1]: The minimum inhibitory concentration was measured against Herpes simplex virus type 1 (KOS strain) on E6SM cells. As to conditions: Human alphaherpesvirus 1. A digest of the protocol: (§1)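 Antiviral endpoint was the concentration reducing virus-induced cytopathicity by 50% in […] cell cultures. Values are means of two to six independent determinations.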
In test [2] the test system is Human alphaherpesvirus 1. Briefly: The minimum inhibitory concentration was measured on E6SM cells against Herpes simplex virus type 1 (F strain). Put shortly: as §1
A short description of test [3]: The minimum inhibitory concentration was measured on E6SM cells against Herpes simplex virus type 1 (McIntyre strain). Conditions: Human alphaherpesvirus 1. A digest of the protocol: as §1
Test [4] has as its system Human alphaherpesvirus 1. Briefly: The minimum inhibitory concentration was measured on E6SM cells against TK+/TK-Herpes simplex virus type 1 (VMW1837 strain). A digest of the protocol: as §1
Test [5] deals with Human alphaherpesvirus 1. Briefly: The minimum inhibitory concentration was measured on E6SM cells against TK-Herpes simplex virus type 1 (B2006 strain). Put shortly:
as §1

The subject of test [6] is Vaccinia virus. Description: The minimum inhibitory concentration was measured on E6SM cells against Vaccinia virus. Conditions: Orthopoxvirus vaccinia. A digest of the protocol: as §1
The subject of test [7] is E6SM. Briefly: The minimum inhibitory concentration was measured on E6SM cells for morphological alteration. As to conditions: Homo sapiens. Put shortly: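 In uninfected E6SM cells, the value is the concentration giving a microscopically detectable change in normal cell morphology. Values are means of two to six independent determinations.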
For test [8], the system named is Human alphaherpesvirus 3. Briefly: The minimum inhibitory concentration was measured on HEL cells against TK-Varicella zoster virus (07/1 strain). Put shortly:
(§2)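 Antiviral endpoint was the concentration reducing virus plaque formation by 50% in HEL cell cultures. Values are means of two to six independent determinations.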

Test [9] concerns Human alphaherpesvirus 3. Description: The minimum inhibitory concentration was measured on HEL cells against TK-Varicella zoster virus (YS-R strain). Conditions: Human alphaherpesvirus 3, ys-r. Put shortly:
as §2

Test [10] deals with Human alphaherpesvirus 3. Description: The minimum inhibitory concentration was measured on HEL cells against Varicella zoster virus (OKA strain). As to conditions: Human alphaherpesvirus 3, oka. Put shortly:
as §2

For test [11], the system named is Human alphaherpesvirus 3. Description: The minimum inhibitory concentration was measured on HEL cells against Varicella zoster virus (YS strain). A digest of the protocol:
as §2

The subject of test [12] is HEL. Description: The […] was measured on HEL cells in cell growth. Conditions: Homo sapiens.
Test [13] deals with Human betaherpesvirus 5. Briefly: The minimum inhibitory concentration was measured on HEL cells against Cytomegalovirus virus (AD-169 strain). A digest of the protocol: as §2
Test [14] concerns Cytomegalovirus. Briefly: The minimum inhibitory concentration was measured on HEL cells against Cytomegalovirus virus (Davis strain). As to conditions: Human betaherpesvirus 5. Put shortly:
as §2

Test [15] has as its system HEL. Description: The minimum inhibitory concentration was measured on HEL cells against Cytomegalovirus virus (Davis strain); (<100>40). Conditions: Homo sapiens. Put shortly: as §2
The subject of test [16] is HEL. Briefly: The minimum inhibitory concentration was measured on HEL cells against Cytomegalovirus virus (AD-169 strain); (<100>40). Conditions: Homo sapiens. A digest of the protocol:
as §2

The subject of test [17] is HEL. Description: The minimum inhibitory concentration was measured on HEL cells against Cytomegalovirus virus (AD-169 strain); (<400>100). As to conditions: Homo sapiens. A digest of the protocol: as §2
Test [18] relates to HEL. Description: The minimum inhibitory concentration was measured on E6SM cells against Vesicular stomatitis virus. Conditions: Homo sapiens. Put shortly:
as §1

For test [19], the system named is HEL. Description: The minimum inhibitory concentration was measured on HEL cells against Cytomegalovirus virus (Davis strain); (<400>100). Conditions: Homo sapiens. Put shortly:
as §2

Converted amounts (≈) assume the structure as drawn. A value given as a limit tells only on which side of the number the result lay.

For the compound `Cc1cnc2nc3c(c(O)n12)NCN3COCCO`, the MIC in test [1] was 2.1 mg/L (≈ 7.92 µM); in test [2], 0.1 mg/L (≈ 0.377 µM); in [3], 0.5 mg/L (≈ 1.88 µM); in test [4], over 120 mg/L; in test [5], over 50 mg/L; in test [6] it was over 150 mg/L. Also, the MIC in test [7] is over 100 mg/L; in test [8] it was over 50 mg/L; in [9], over 50 mg/L; in [10] it was over 50 mg/L; in test [11], over 50 mg/L; in test [12], over 200 mg/L. Also, the MIC in [13] and in test [14] was over 50 mg/L throughout.

Take `OCCOCN1CNc2c1nc1nc(-c3ccc(Br)cc3)cn1c2O`: the MIC in test [1] was 0.6 mg/L (≈ 1.48 µM); in test [2] it was 2 mg/L (≈ 4.92 µM); in test [3], 0.2 mg/L (≈ 0.492 µM); in test [4], over 70 mg/L; in test [6], over 70 mg/L; in [7] it was at least 70 mg/L. The MIC in test [15] is over 40 mg/L; in test [8], 125 mg/L (≈ 308 µM); in test [9], 230 mg/L (≈ 566 µM); in test [10] it was 1 mg/L (≈ 2.46 µM); in [11], 4 mg/L (≈ 9.85 µM); in test [12] it was over 200 mg/L. In addition, the MIC in test [16] was over 40 mg/L.

On to `CC(C)(C)c1cn2c(O)c3c(nc2n1)N(COCCO)CN3`, for which the MIC in test [1] was 4.5 mg/L (≈ 14.6 µM); in test [2], 4 mg/L (≈ 13 µM); in test [3], 2 mg/L (≈ 6.51 µM); in test [4], over 125 mg/L; in test [6], over 250 mg/L; in test [7], over 250 mg/L. The MIC is over 100 mg/L in [17]; 40 mg/L (≈ 130 µM) in test [8]; 127 mg/L (≈ 413 µM) in test [9]; 1 mg/L (≈ 3.25 µM) in test [10]; 2.2 mg/L (≈ 7.16 µM) in test [11]; 167 mg/L (≈ 543 µM) in test [12]. In addition, the MIC in test [18] is over 125 mg/L; in test [19] it was over 100 mg/L.

Consider `Cc1cn2c(O)c3c(nc2n1)N(COC(CO)CO)CN3`, for which the MIC was 0.015 mg/L (≈ 0.0508 µM) in test [1]; 0.005 mg/L (≈ 0.0169 µM) in test [2]; 0.02 mg/L (≈ 0.0677 µM) in [3]; 1.6 mg/L (≈ 5.42 µM) in test [4]; 31 mg/L (≈ 105 µM) in test [5]; over 175 mg/L in [6]. The MIC was over 175 mg/L in [7]; 15 mg/L (≈ 50.8 µM) in test [8]; 15 mg/L (≈ 50.8 µM) in test [9]; 1 mg/L (≈ 3.39 µM) in test [10]; 12 mg/L (≈ 40.6 µM) in [11]; over 200 mg/L in [12]. The MIC in test [13] and in test [14] was over 50 mg/L throughout.

In the case of `CC(C)(C)c1cn2c(O)c3c(nc2n1)N(COC(CO)CO)CN3`, the MIC in test [1] is 0.035 mg/L (≈ 0.104 µM); in test [2], 0.1 mg/L (≈ 0.296 µM); in test [3] it was 0.1 mg/L (≈ 0.296 µM); in [4] it was 0.7 mg/L (≈ 2.07 µM); in test [5], over 70 mg/L; in [6], over 135 mg/L. Moreover, the MIC in test [7] is over 175 mg/L; in [8] it was 50 mg/L (≈ 148 µM); in test [9], 50 mg/L (≈ 148 µM); in test [10], 5 mg/L (≈ 14.8 µM); in test [11] it was over 20 mg/L; in test [12] it was over 200 mg/L. The MIC in test [13] and in test [14] was over 50 mg/L throughout.

Regarding `Cc1cn2c(O)c3c(nc2n1)N(COCCO)C(Br)N3` (centres undefined), the MIC in [1] was 95 mg/L (≈ 276 µM); in [2], 150 mg/L (≈ 436 µM); in [3] it was 150 mg/L (≈ 436 µM); in test [4] it was over 125 mg/L; in test [6], over 250 mg/L; in test [7], over 250 mg/L. Moreover, the MIC in [17] is over 100 mg/L; in test [8] it was 180 mg/L (≈ 523 µM); in test [9], 185 mg/L (≈ 538 µM); in test [10] it was 215 mg/L (≈ 625 µM); in [11], 220 mg/L (≈ 639 µM); in test [12], over 200 mg/L. This compound also displayed an MIC in test [19] of over 100 mg/L.

`OCCOCN1CNc2c1nc1nc(-c3ccccc3)cn1c2O`: the MIC is 0.4 mg/L (≈ 1.22 µM) in test [1]; 0.7 mg/L (≈ 2.14 µM) in test [2]; 0.2 mg/L (≈ 0.611 µM) in [3]; over 70 mg/L in [4]; over 100 mg/L in [6]; over 100 mg/L in [7]. The MIC in test [17] is over 100 mg/L; in test [8], 67 mg/L (≈ 205 µM); in [9] it was 67 mg/L (≈ 205 µM); in [10] it was 1.3 mg/L (≈ 3.97 µM); in test [11], 1.4 mg/L (≈ 4.28 µM); in test [12] it was 45 mg/L (≈ 137 µM). Also, the MIC in test [14] is 166 mg/L (≈ 507 µM).

On to `OCC(CO)OCN1CNc2c1nc1nc(-c3ccccc3)cn1c2O`, for which the MIC is 0.02 mg/L (≈ 0.056 µM) in test [1]; 0.005 mg/L (≈ 0.014 µM) in [2]; 0.005 mg/L (≈ 0.014 µM) in [3]; 0.5 mg/L (≈ 1.4 µM) in test [4]; over 30 mg/L in test [5]; over 90 mg/L in test [6]. Also, the MIC in test [7] is over 175 mg/L; in test [8], 3 mg/L (≈ 8.39 µM); in test [9], 1 mg/L (≈ 2.8 µM); in test [10], 0.4 mg/L (≈ 1.12 µM); in test [11], 3 mg/L (≈ 8.39 µM); in test [12], over 200 mg/L. Moreover, the MIC in [13] stood at 20 mg/L (≈ 56 µM); in test [14] it was 7 mg/L (≈ 19.6 µM).
